The results in this text go back to ChEMBL document CHEMBL1132255, “Structure-activity relationships for 5-substituted 1-phenylbenzimidazoles as selective inhibitors of the platelet-derived growth factor receptor” (J Med Chem, 1999).

Assay [1] deals with Platelet-derived growth factor receptor beta (Mus musculus, UniProt P05622). The assay is described as follows: Inhibition of [32P]ATP incorporated (phosphorylation) into glutamate-tyrosine copolymer substrate by mouse platelet-derived growth factor receptor beta. An outline of the steps: (§1)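 Enzymes were intracellular tyrosine kinase domain fragments (human FGFR-1 […], mouse PDGFR-β […]), 60–75 ng per reaction, in 25 mM HEPES pH 7.4 with 150 mM NaCl, 10 mM MnCl₂, 0.2 mM sodium orthovanadate, Glu-Tyr (4:1) random copolymer substrate and varied inhibitor. Reactions were started with [³²P]ATP (0.4 μCi), run 10 min at 25 °C and stopped with 15% TCA. IC50 was taken as the concentration reducing ³²P incorporation into the copolymer.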

The target in assay [2] is Fibroblast growth factor receptor 1 (Homo sapiens, UniProt P11362). The assay is described as follows: Inhibition of [32P]ATP incorporated (phosphorylation) into glutamate-tyrosine copolymer substrate by human fibroblast growth factor receptor 1. The method, boiled down: as §1
Assay [3] has as its target T1, Platelet-derived growth factor receptor (PDGFr) (Rattus norvegicus, UniProt P20786+Q05030). Description: Inhibition of Platelet-derived growth factor receptor beta autophosphorylation in Rat aorta vascular smooth muscle cells(RAVSMC).
Assay [4] addresses T1, Platelet-derived growth factor receptor (PDGFr). Description: Inhibition of Platelet-derived growth factor receptor beta autophosphorylation in Rat aorta vascular smooth muscle cells(RAVSMC).

Bounds are passed on as bounds.

Sequence of Fibroblast growth factor receptor 1 (P11362 whole entry): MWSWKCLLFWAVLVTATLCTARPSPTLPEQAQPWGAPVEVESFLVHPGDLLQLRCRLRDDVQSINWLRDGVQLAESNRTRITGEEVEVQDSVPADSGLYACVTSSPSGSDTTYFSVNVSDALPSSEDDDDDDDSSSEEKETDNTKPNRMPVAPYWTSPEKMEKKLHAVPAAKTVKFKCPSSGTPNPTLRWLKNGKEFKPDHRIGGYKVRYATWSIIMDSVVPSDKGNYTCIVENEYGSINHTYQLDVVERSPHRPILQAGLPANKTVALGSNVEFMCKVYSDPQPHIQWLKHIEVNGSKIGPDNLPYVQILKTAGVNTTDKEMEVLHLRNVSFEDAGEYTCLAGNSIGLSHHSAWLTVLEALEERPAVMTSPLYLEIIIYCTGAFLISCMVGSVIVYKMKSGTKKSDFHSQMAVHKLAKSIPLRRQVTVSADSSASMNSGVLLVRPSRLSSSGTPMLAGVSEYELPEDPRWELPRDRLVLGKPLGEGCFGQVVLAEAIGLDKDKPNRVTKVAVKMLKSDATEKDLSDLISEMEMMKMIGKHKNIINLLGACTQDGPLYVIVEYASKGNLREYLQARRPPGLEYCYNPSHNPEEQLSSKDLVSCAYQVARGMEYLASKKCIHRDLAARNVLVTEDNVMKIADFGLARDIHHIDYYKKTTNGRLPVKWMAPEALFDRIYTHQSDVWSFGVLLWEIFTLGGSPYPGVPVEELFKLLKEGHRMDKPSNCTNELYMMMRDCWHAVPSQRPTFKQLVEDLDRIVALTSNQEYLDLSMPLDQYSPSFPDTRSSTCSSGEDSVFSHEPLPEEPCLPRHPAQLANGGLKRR
Sequence of Platelet-derived growth factor receptor beta (P05622 whole entry, the tested form may be a part): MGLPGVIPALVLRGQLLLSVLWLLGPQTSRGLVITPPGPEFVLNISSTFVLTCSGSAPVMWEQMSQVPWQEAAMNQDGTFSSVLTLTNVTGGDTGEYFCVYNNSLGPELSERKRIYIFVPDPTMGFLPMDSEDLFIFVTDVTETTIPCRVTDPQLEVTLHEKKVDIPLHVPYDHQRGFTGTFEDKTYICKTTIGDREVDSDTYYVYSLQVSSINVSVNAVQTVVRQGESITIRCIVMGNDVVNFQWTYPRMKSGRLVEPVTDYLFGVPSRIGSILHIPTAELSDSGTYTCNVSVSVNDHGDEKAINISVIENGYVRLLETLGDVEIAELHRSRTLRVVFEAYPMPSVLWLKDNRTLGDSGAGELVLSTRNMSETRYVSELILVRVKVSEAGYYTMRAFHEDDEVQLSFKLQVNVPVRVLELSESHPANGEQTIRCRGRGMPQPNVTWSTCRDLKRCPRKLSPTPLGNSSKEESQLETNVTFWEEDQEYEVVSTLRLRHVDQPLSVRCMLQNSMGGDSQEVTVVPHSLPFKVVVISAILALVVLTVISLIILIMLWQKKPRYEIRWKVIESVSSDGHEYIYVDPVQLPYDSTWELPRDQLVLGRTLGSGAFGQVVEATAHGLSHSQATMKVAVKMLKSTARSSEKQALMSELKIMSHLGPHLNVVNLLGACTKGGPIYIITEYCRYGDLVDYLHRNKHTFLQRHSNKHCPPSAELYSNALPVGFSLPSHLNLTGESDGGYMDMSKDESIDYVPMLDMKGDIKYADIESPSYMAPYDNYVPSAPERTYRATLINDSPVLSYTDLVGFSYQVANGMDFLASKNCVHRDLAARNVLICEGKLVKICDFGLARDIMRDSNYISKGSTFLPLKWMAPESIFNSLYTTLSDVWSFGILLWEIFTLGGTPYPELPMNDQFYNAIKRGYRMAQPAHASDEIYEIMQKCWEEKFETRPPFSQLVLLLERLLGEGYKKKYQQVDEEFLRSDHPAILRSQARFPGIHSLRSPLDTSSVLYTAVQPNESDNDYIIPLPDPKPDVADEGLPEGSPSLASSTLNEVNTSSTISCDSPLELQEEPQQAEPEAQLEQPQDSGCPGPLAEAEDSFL

Take `Oc1cccc2c1ncn2-c1ccccc1`: the IC50 (in general, the concentration that inhibits the measured activity by half) in assay [1] came out at 14 µM. As for `CN(C)CCCCOc1ccc2c(c1)ncn2-c1ccccc1`, the IC50 in assay [2] was 6.8 µM; in assay [1], 0.16 µM. Turning to `CCCOc1ccc2c(c1)ncn2-c1ccccc1`, the IC50 in assay [1] turned out to be 0.25 µM.

`COc1cc2ncn(-c3ccccc3)c2cc1C=O`: the IC50 in assay [2] worked out at 25 µM; in assay [1], 1 µM. For `COc1ccc2c(ncn2-c2ccccc2)c1OC` the same measures were above 50 µM and above 50 µM. For `c1ccc(-n2cnc3cc(SCCCN4CCOCC4)ccc32)cc1` the same measures were 24 µM and above 50 µM. `C=CCOc1ccc2c(c1)ncn2-c1ccccc1` registered an IC50 in assay [1] of 0.61 µM.

With `COc1ccc2c(c1)ncn2-c1ccc(N)cc1`, the IC50 in assay [1] is 0.28 µM; in assay [3] it was 1.36 µM.

In the case of `COc1ccc2c(ncn2-c2ccccc2)c1O`, in assay [2], the IC50 was above 50 µM. On to `c1ccc(-n2cnc3cc(OCCN4CCOCC4)ccc32)cc1`, for which the figures for the IC50 in assay [1] and in assay [4] were 0.73 µM and 0.79 µM, respectively. `COc1cc2ncn(-c3ccccc3)c2cc1CO`: the IC50 in assay [2] is 11 µM; in assay [1] it was 0.37 µM. On to `COc1c(O)ccc2c1ncn2-c1ccccc1`, for which the IC50 in assay [2] and in assay [1] was above 50 µM each time. Take `OCC(O)COc1ccc2c(c1)ncn2-c1ccccc1` (stereo not drawn): in assay [1], the IC50 was 0.31 µM. For `C=CCc1c(O)ccc2c1ncn2-c1ccccc1`, the IC50 in assay [2] and in assay [1] was above 50 µM in each case. Take `CCOc1ccc2c(c1)ncn2-c1ccccc1`: the 50% inhibitory concentration (IC50) came to 26 µM in assay [2] and 0.24 µM in assay [1]. Regarding `NCCOc1ccc2c(c1)ncn2-c1ccccc1`, in assay [1], half-maximal inhibition (IC50) was put at 0.65 µM. As for `CSc1ccc2c(c1)ncn2-c1ccccc1`, the IC50 in assay [2] is 27 µM; in assay [1] it was 0.74 µM.

For `OCCCCOc1ccc2c(c1)ncn2-c1ccccc1`, in assay [1], the IC50 worked out at 0.45 µM.

With `C=CCOc1ccc2c(ncn2-c2ccccc2)c1Br`, the IC50 in assay [2] and in assay [1] was above 50 µM each time. The compound `c1ccc(-n2cnc3cc(OCCCN4CCOCC4)ccc32)cc1` came in with a half-maximal inhibitory concentration (IC50) in assay [1] of 0.17 µM. As for `Oc1ccc2c(ncn2-c2ccccc2)c1Br`, the IC50 in assay [2] and in assay [1] was above 50 µM throughout.

In the case of `c1ccc(-n2cnc3cc(OCC4CO4)ccc32)cc1` (stereo not drawn), the figures for the IC50 in assay [2] and in assay [1] were 18 µM and 0.32 µM, respectively. In assay [1], `CN(C)CCCOc1ccc2c(c1)ncn2-c1ccccc1` displayed an IC50 of 0.15 µM. As to `COC(=O)c1cc2c(cc1OC)ncn2-c1ccccc1`, the IC50 in assay [1] was 0.87 µM.
